# Experimental data collected from several papers.
# Each line is one published result; the experiments were not run side by side.
# MAOA: Amine oxidase [flavin-containing] A (MAOA, Homo sapiens, UniProt P21397)
# USP2: Ubiquitin carboxyl-terminal hydrolase 2 (USP2, Homo sapiens, UniProt O75604)
# Oprk1: Kappa-type opioid receptor (Oprk1, Rattus norvegicus, UniProt P34975)
SMILES,target,read-out,action,technique,concentration,time,inhibition [%]
O=C(Nc1ccc([N+](=O)[O-])cc1[N+](=O)[O-])c1ccc2c(c1)OCO2,MAOA,enzyme activity,inhibitor,,1 µM,20 min,44
CN(C)C(=O)COC(=O)Cc1ccc(OC(=O)c2ccc(NC(=N)N)cc2)cc1,USP2,enzyme activity,inhibitor,,10 µM,,1
O=C(Nc1cccnn1)N1CCN([C@@H]2CCOc3cc(C(F)(F)F)ccc32)CC1,Oprk1,cell-free assay,,,20 µM,,21
Nc1ncnc2c1ncn2[C@@H]1O[C@H](CNS(=O)(=O)c2ccc3ccccc3c2)[C@@H](O)[C@H]1O,"Protein arginine N-methyltransferase 3 (PRMT3, Homo sapiens, UniProt O60678)",enzyme activity,inhibitor,,10 µM,,-5
CCOC(=O)c1ccc(OC(=O)CCCCCNC(=N)N)cc1,"Dipeptidyl peptidase 3 (DPP3, Homo sapiens, UniProt Q9NY33)",enzyme activity,inhibitor,,10 µM,,4
C[C@H](C(=O)N[C@H]1COc2ccccc2[C@@H]1S(C)(=O)=O)c1ccc(F)cc1,MAOA,cell-free assay,inhibitor,,10 µM,,-2
O=C(O)C(=O)Nc1sc2c(c1C(=O)O)CCNC2,"Tyrosine-protein phosphatase non-receptor type 1 (PTPN1, Homo sapiens, UniProt P18031)",enzyme activity,inhibitor,,30 µM,,~50
Cn1cc(-c2cc(F)cc(N3CCn4c(cc5c4CCCC5)C3=O)c2CO)cc(Nc2ccc(N3CCN(C4COC4)CC3)cn2)c1=O,"Cyclin-dependent kinase 5, with p35 (CDK5, Homo sapiens, UniProt Q00535)",enzyme activity,inhibitor,,0.1 µM,,6
CCN(CC)CCCC[C@H](NC(=O)[C@H](CC(C)C)NC(=O)[C@H](C)NC(=O)[C@H](Cc1ccccc1)NC(=O)c1ccc(C(C)(C)C)cc1)C(=O)N[C@@H](CO)C(=O)OC,Oprk1,ligand displacement,,radioligand,10 µM,,91
C#Cc1n[nH]c2c(-c3cn([C@@H](C)c4ccccn4)c(=O)[nH]c3=O)cc(F)cc12,"Focal adhesion kinase 1 (PTK2, Homo sapiens, UniProt Q05397)",enzyme activity,inhibitor,,0.1 µM,,4.5
CC(C)C[C@H](NC(=O)[C@H]1O[C@@H]1C(=O)O)C(=O)NCCCCN=C(N)N,"Cathepsin S (CTSS, Homo sapiens, UniProt P25774)",enzyme activity,inhibitor,,50 nM,,81
COCc1c(-c2cc3cc(C)cc(OC)c3s2)c2c(N)ncnn2c1CN1CCNC(=O)C1,MAOA,enzyme activity,inhibitor,,10 µM,,-3
N=C(N)c1ccc2cc(OC(=O)c3ccc(N=C(N)N)cc3)ccc2c1,USP2,enzyme activity,inhibitor,,10 µM,,0
C[C@@H]1CCCN1CCCCOc1ccc2occc(=O)c2c1,MAOA,enzyme activity,inhibitor,fluorescence,10 µM,,7
Clc1ccc2c(C3CCN(CCc4c[nH]c5ccccc45)CC3)c[nH]c2c1,"Alpha-1A adrenergic receptor (ADRA1A, Homo sapiens, UniProt P35348)",ligand displacement,,radioligand,10 µM,,108
Cc1ncc(C)n2nc(/C=C/c3nc(N4CCCC4)cc(N4CCOCC4)n3)nc12,"Angiotensin-converting enzyme 2 (ACE2, Homo sapiens, UniProt Q9BYF1)",enzyme activity,inhibitor,,10 µM,,11
